What was measured:
[1] = tested on: Rattus norvegicus; assay: Inhibition of serotonin skin reaction in rat after 2 hr of oral administration; type: functional
How it was run: (§1)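 Test compound or solvent given orally to rats 2 h before four intradermal injections into clipped back: two of 50 μL histamine dihydrochloride (1 mg/mL in saline), two of 50 μL serotonin (2 μg/mL in saline). Then iv 0.5 mL of 0.5% trypan blue. Bluing of skin reactions scored 30 min later.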

[2] = tested on: Rattus norvegicus; assay: Inhibition of histamine skin reaction in rat after 2 hr of oral administration; type: functional; how it was run: as §1
[3] = tested on: Rattus norvegicus; assay: In vivo antihistaminic activity using compound 48/80 induced lethality test in rat after 2 hr of subcutaneous administration; type: functional; settings: sc
How it was run: (§2)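 Protection was survival for 4 h after challenge. ED50 with confidence limits was calculated by Finney from five rats per dose and at least three doses of a geometric series (0.0025–40 mg/kg). Estimated ED50 used at least two rats per dose.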

[4] = tested on: Rattus norvegicus; assay: In vivo antihistaminic activity using compound 48/80 induced lethality test in rat after 2 hr of oral administration; type: functional; how it was run: as §2
[5] = tested on: Cavia porcellus; assay: In vivo histamine induced lethality after 48 hours of iv administration in guinea pig; type: functional
How it was run: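 Male albino guinea pigs (280–360 g) were dosed orally 3, 24, 48 or 96 h before an iv challenge with histamine dihydrochloride (1.25 mg/kg). Protection was survival at 1 h. Doses rose in 2-fold steps from 0.0025 mg/kg, with at least three doses and 4–6 animals per dose and time point. PD50 with confidence limits was computed by Finney.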

[6] = tested on: Rattus norvegicus; assay: Inhibition of mydriatic activity in rat after 2 hr of oral administration.; type: functional
[7] = tested on: Cavia porcellus; assay: In vivo histamine induced lethality after 8 hours of iv administration in guinea pig; type: functional
[8] = tested on: Cavia porcellus; assay: In vivo histamine induced lethality after 3 hours of iv administration in guinea pig; type: functional
[9] = tested on: Rattus norvegicus; assay: Inhibition of serotonin skin reaction in rat after 2 hr of subcutaneous administration.; type: functional; settings: sc
[10] = tested on: Cavia porcellus; assay: In vivo histamine induced lethality after 96 hours of iv administration in guinea pig; type: functional
[11] = tested on: Rattus norvegicus; assay: In vivo antihistaminic activity using compound 48/80 induced lethality test after 1 hr of subcutaneous administration in rat; type: functional; settings: sc; how it was run: as §2
[12] = tested on: Rattus norvegicus; assay: Inhibition of histamine skin reaction in rat after 2 hr of subcutaneous administration.; type: functional; settings: sc
[13] = tested on: Rattus norvegicus; assay: Inhibition of mydriatic activity in rat after 2 hr of intraperitoneal administration.; type: functional; settings: ip
[14] = tested on: Cavia porcellus; assay: In vivo histamine induced lethality after 24 hours of iv administration in guinea pig; type: functional
[15] = tested on: Rattus norvegicus; assay: In vivo antihistaminic activity using compound 48/80 induced lethality test in rat after 2 hr of oral administration; C represents estimated ED50 values used whenever possible for comparison of relative potencies; type: functional, organism-based
How it was run: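 Protection = survival 4 h after challenge. ED50 (dose giving 50% survival) calculated with confidence limits by Finney, five animals per dose, at least three doses from geometric series 0.0025–40.0 mg/kg. Estimated ED50 values based on at least two animals per dose.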

[16] = tested on: Rattus norvegicus; assay: Inhibition of mydriatic activity in rat after 2 hr of oral administration; type: functional
[17] = tested on: Rattus norvegicus; assay: In vivo antihistaminic activity using compound 48/80 induced lethality test in rat 2 hr after oral administration; type: functional; how it was run: as §2
[18] = tested on: Rattus norvegicus; assay: Inhibition of serotonin skin reaction in rat after 2 hr of oral administration.; type: functional; how it was run: as §1
[19] = tested on: Rattus norvegicus; assay: Inhibition of histamine skin reaction in rat after 2 hr of oral administration.; type: functional; how it was run: as §1
[20] = tested on: Rattus norvegicus; assay: In vivo antihistaminic activity using compound 48/80 induced lethality test in rat after 2 hr of oral administration.; type: functional; how it was run: as §2
[21] = tested on: Rattus norvegicus; assay: In vivo antihistaminic activity using compound 48/80 induced lethality test in rat after 2 hr( oral administration); type: functional; how it was run: as §2
[22] = tested on: Rattus norvegicus; assay: Inhibition of mydriatic activity in rat after 2 hr of intraperitoneal administration; type: functional; settings: ip

Row | Structure (SMILES) | ED50 [4] [mg/kg] | ED50 [5] [mg/kg] | ED50 [6] [mg/kg] | ED50 [7] [mg/kg] | ED50 [8] [mg/kg] | ED50 [9] [mg/kg] | ED50 [10] [mg/kg] | ED50 [11] [mg/kg] | ED50 [12] [mg/kg] | ED50 [14] [mg/kg] | also measured
1 | CN1CCC(=C2c3ccccc3CCc3cccnc32)CC1 [AZATADINE] | 0.48 | > 2.5 | 5.39 | 0.06 | 0.014 | – | – | – | – | – | ED50 [1]: 18.8 mg/kg; ED50 [2]: 0.77 mg/kg; ED50 [3]: 0.049 mg/kg
2 | Br.OCCN1CCC(Nc2nc3ccccc3n2Cc2ccc(F)cc2)CC1 | 0.63 | 0.3 | – | 0.07 | 0.04 | > 0.63 | 2.15 | 0.04 | 0.08 | 0.09 | ED50 [13]: > 40 mg/kg
3 | O=[N+]([O-])c1ccc(CCN2CCC(Nc3nc4ccccc4n3Cc3ccc(F)cc3)CC2)cc1 | – | – | – | – | – | – | – | > 2.5 | – | – | ED50 [15]: Estimated ED50 values used whenever possible
4 | COc1ccc(CN(CCN(C)C)c2ccccn2)cc1 [PYRILAMINE] | – | – | – | – | – | – | – | – | – | – | ED50 [16]: 56.5 mg/kg; ED50 [17]: 56.6 mg/kg; ED50 [18]: > 40 mg/kg; ED50 [19]: > 40 mg/kg
5 | Fc1ccc(Cn2c(NC3CCN(CCc4ccccc4)CC3)nc3ccc(F)cc32)cc1 | – | – | – | – | – | – | – | 1.25 | – | – | ED50 [20]: 0.63 mg/kg
6 | CN1CCC(=C2c3ccccc3C=Cc3ccccc32)CC1 [CYPROHEPTADINE] | – | – | 9.36 | 0.88 | 0.08 | – | – | – | – | > 2.5 | ED50 [21]: 1.13 mg/kg; ED50 [18]: 2.35 mg/kg; ED50 [19]: 0.89 mg/kg
7 | Fc1ccc(Cn2c(NC3CCN(CCc4ccccc4)CC3)nc3cc(F)ccc32)cc1 | – | – | – | – | – | – | – | 1.25 | – | – | ED50 [20]: > 2.5 mg/kg
8 | COc1ccc(CCN2CCC(Nc3nc4ccccc4n3Cc3ccc(F)cc3)CC2)cc1 [ASTEMIZOLE] | 0.11 | 0.04 | > 160 | 0.17 | 0.33 | > 2.5 | 0.19 | 0.11 | 0.15 | 0.07 | ED50 [22]: > 40 mg/kg; ED50 [1]: 14.2 mg/kg; ED50 [2]: 0.13 mg/kg
9 | Oc1ccc(CCN2CCC(Nc3nc4ccccc4n3Cc3ccc(F)cc3)CC2)cc1 [DESMETHEYLASTEMIZOLE] | 0.1 | 0.12 | – | 0.08 | 0.19 | ≥ 0.63 | 0.27 | 0.16 | 0.08 | 0.06 | ED50 [13]: > 40 mg/kg
